Series [1] is described as follows: Cytotoxicity against mouse peritoneal macrophages assessed as LDH release at 100 ug/ml after 24 hrs (reference value: 4 to 9 %). It is filed as functional, Peritoneal macrophage cell. For orientation: LDH in the medium is a marker of cell lysis.
Series [2] is described as follows: Cytotoxicity against mouse peritoneal macrophages assessed as […] at 0.75 mM after 24 hrs (reference value: 10 %). It is filed as functional, Peritoneal macrophage cell. The method, boiled down: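 Thioglycolate-stimulated mouse peritoneal macrophages, 2-4 × 10^6 cells/dish, in duplicate. Compound dosed from Me2SO solution at 1 µL/mL, final 0.750 mM; control Me2SO only. At 24 h, units of N-acetyl-β-D-glucosaminidase (lysosomal marker) and LDH (cytoplasmic marker) released into medium were measured, ±15%.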

Series [3] concerns P815. Nature of the series: Induction of cell death in mouse P815 cells assessed as [51Cr] release at 100 ug/ml at 5 hrs (reference value: 10%). It is filed as functional.
The test system of series [4] is P815. Nature of the series: Induction of cell death in mouse P815 cells assessed as [51Cr] release at 25 ug/ml at 5 hrs. In kind it is functional.
Series [5] deals with P815. Put plainly: Induction of cell death in mouse P815 cells assessed as [51Cr] release at 50 ug/ml at 5 hrs. It is filed as functional.
Series [6] deals with P815. Put plainly: Induction of cell death in mouse P815 cells assessed as [51Cr] release at 75 ug/ml at 5 hrs. It is filed as functional.
Series [7] has as its system Raji. Nature of the series: Cytotoxicity to human Raji cells at 10 ug/ml after 3 days. In kind it is functional, cell-based.
The subject of series [8] is MRC5. Put plainly: Cytotoxicity to human MRC5 cells at 10 ug/ml after 3 days. It is filed as functional, cell-based.
Series [9] deals with Mus musculus. Nature of the series: Toxicity in mouse at 500 mg/kg, ip after 10 days. It is filed as organism-based. The note with it: in vivo, 240 h. Set-up: dose 500 mg/kg, route intraperitoneal. An outline of the steps:
(§1)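 Mice dosed ip; observed for 10 days.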

Series [10] concerns Mus musculus. Put plainly: Toxicity in mouse at 250 mg/kg, ip after 10 days. The arrangement: dose 250 mg/kg, route intraperitoneal. In kind it is organism-based. The settings on record: in vivo, 240 h. The method, boiled down: as §1
The subject of series [11] is P815. Nature of the series: Induction of cell death in mouse P815 cells assessed as [51Cr] release at 1 ug/ml at 5 hrs. It is filed as functional.
Series [12] has as its system P815. Put plainly: Induction of cell death in mouse P815 cells assessed as [51Cr] release at 3 ug/ml at 5 hrs. It is filed as functional.
Series [13] relates to P815. Nature of the series: Induction of cell death in mouse P815 cells assessed as [51Cr] release at 9 ug/ml at 5 hrs. It is filed as functional.
Series [14] relates to P815. Nature of the series: Induction of cell death in mouse P815 cells assessed as [51Cr] release at 27 ug/ml at 5 hrs. In kind it is functional.
Series [15] concerns Peritoneal macrophage cell. Nature of the series: Induction of large vacuole formation in mouse peritoneal macrophages at 10 to 25 ug/ml. It is filed as functional, cell-based.
Series [16] has as its system Peritoneal macrophage cell. Put plainly: Induction of cell death in mouse peritoneal macrophages at 50 ug/ml. In kind it is functional, cell-based.
In series [17] the test system is Raji. Put plainly: Cytotoxicity to human Raji cells. In kind it is functional, cell-based.
The test system of series [18] is Raji. Put plainly: Cytotoxicity to human Raji cells at 40 ug/ml after 3 days. In kind it is functional, cell-based.
For another series, the system named is WI-38. Nature of the series: Cytotoxicity to human W138 cells. It is filed as functional, cell-based.
The subject of a further series is RK13. Put plainly: Cytotoxicity to rabbit RK13 cells. The note with it: Oryctolagus cuniculus. In kind it is functional, cell-based.
Series [19] concerns MRC5. Put plainly: Cytotoxicity to human MRC5 cells. It is filed as functional, cell-based.
Series [20] deals with Peritoneal macrophage cell. Nature of the series: Induction of large vacuole formation in mouse peritoneal macrophages at 5 ug/ml. In kind it is functional, cell-based.
The test system of series [21] is Peritoneal macrophage cell. Put plainly: Induction of cell death in mouse peritoneal macrophages at 25 ug/ml. It is filed as functional, cell-based.
Series [22] in a line: Induction of cell lysis in ox RBC at 0.375 mM measured at 1 hr (reference value: 1.7 %). In kind it is cell-based, Bos taurus, Erythrocyte. The settings on record: cattle, ox red blood cells; read-out: Activity.
Series [23] in a line: Induction of cell lysis in ox RBC at 0.375 mM measured at 4 hrs (reference value: 1.8 %). It is filed as cell-based, Bos taurus, Erythrocyte. The settings on record: cattle, ox red blood cells; read-out: Activity.
A short description of series [24]: Induction of cell lysis in ox RBC at 0.188 mM measured at 4 hrs (reference value: 1.8 %). In kind it is cell-based, Bos taurus, Erythrocyte. The note with it: cattle, ox red blood cells; read-out: Activity.
The nature of series [25]: Induction of cell lysis in ox RBC at 0.188 mM measured at 1 hr (reference value: 1.7 %). In kind it is cell-based, Bos taurus, Erythrocyte. The settings on record: cattle, ox red blood cells; read-out: Activity.
A short description of series [26]: Induction of cell lysis in rabbit RBC at 0.188 to 0.375 mM measured at 1 to 4 hrs. It is filed as cell-based, Oryctolagus cuniculus. The note with it: erythrocyte, 375 µM.
The test system of the next series is HeLa. Nature of the series: Cytotoxicity to human HeLa cells at 100 ug/ml after 24 hrs. In kind it is functional, cell-based.

The values that follow come from ChEMBL document CHEMBL3244167, “Lysosomotropic agents. 1. Synthesis and cytotoxic action of lysosomotropic detergents” (J Med Chem, 1979).

Each structure is given as a SMILES string. Active and inactive are the calls of the source. The rule behind the calls is not given here.

As a reminder, the pKa is the pH at which an ionisable group is half protonated. In the case of `CCCCCCCCCCCCCCCCNCC(F)(F)F`, the Activity in series [1] was determined as 63%. Further, in the series “physchem”, the pKa is 5.2.

Regarding `CCCCCCCCCCCCCCNCC(F)(F)F`, the Activity was determined as 5% in series [1] and 25% in [2].

As to `CCCCCCCCCCCCN1CCOCC1`, the Activity is 85% in the series on P815 [3], 13% with P815 [4], 14% in the series with P815 [5] and 15% in the series on P815 [6]. The result with Raji [7] and in the series on MRC5 [8] was Active. For the same molecule, the pKa in “physchem” came to 7.6.

Regarding `CCCCCCCCCCCCNCC(F)F`, the Activity is 45% in the series on P815 [3], “Toxic” in the series with Mus musculus [9] and “Non-toxic” in the series with Mus musculus [10]. Besides, in “physchem”, the pKa was 7.5.

Turning to `CCCCCCCCCCCCn1ccnc1`, the Activity with P815 [5] was 94%; in the series on P815 [11] it was 10%; with P815 [12] it was 11%; in the series with P815 [13], 11%; in the series with P815 [14], 93%.

In “physchem”, `Cn1ccnc1` [1-METHYLIMIDAZOLE] gave a pKa of 7.

The molecule `Cc1ccncc1` came in with a pKa in “physchem” of 6.

In the case of `CCCCCCCCCCCCCc1ccncc1`, the outcome (in series [15]; in series [16]; with Raji [17]; with Raji [18]; in the series on WI-38; in the series with RK13) was Active. In addition, in the series on MRC5 [19], the outcome was Active. Besides, the Activity with P815 [3] is reported as 10%; in the series with Mus musculus [9] it was “Non-toxic”. In “physchem”, this molecule yielded a pKa of 5.9.

Consider `CCCCCCCCCCCCCc1ccccn1`, for which, in the series “physchem”, the pKa came out at 5.6.

As for `CCCCCCCCCCNCC(F)(F)F`, the Activity in series [1] worked out at 12%; in series [2], 32%.

Turning to `CCCCCCCCNCC(F)(F)F`, the Activity was found to be 7% in [1] and 19% in series [2]. For the same molecule, the pKa in the series “physchem” was 5.9.

Turning to `CCCCCCCCCn1ccnc1`, the pKa in “physchem” worked out at 6.6.

As to `CCCCCNCC(F)(F)F`, the Activity in [1] came out at 4%; in series [2], 14%.

As for `CCCCCCCCCCCCCCCCCCNCC(F)(F)F`, the Activity in series [1] is on record as 5%. This molecule displayed a pKa in “physchem” of 4.7.

As to `CCCCCCCCCCCCNCC(F)(F)F`, the Activity in series [1] is listed as 10%; in series [2], 27%; with P815 [3] it was 21%; in series [26], “Non-toxic”; with Mus musculus [9], “Non-toxic”. Besides, the outcome (in series [20]; in series [21]; in the series on Raji [17]; with Raji [18]; in the series on HeLa; in the series with WI-38) was Active. The outcome with RK13 and with MRC5 [19] was Active. In addition, in [22], the hemolysis at 1 h, 375 µM was 5.2%. Also, in [23], the hemolysis at 4 h, 375 µM worked out at 6.5%. In addition, in series [24], the hemolysis at 4 h, 188 µM was found to be 7.3%. Also, the hemolysis at 1 h, 188 µM in [25] was 4.2%. Also, the pKa in “physchem” came to 5.5.

As to `CNCC(F)(F)F`, the pKa in “physchem” is 6.

Consider `CCCCCCCCCCCCN` [DODECYLAMINE], for which, in [22], the hemolysis at 1 h, 375 µM was determined as 100%. In addition, the hemolysis at 4 h, 375 µM in [23] worked out at 100%. Also, in series [24], the hemolysis at 4 h, 188 µM was 100%. For the same molecule, the hemolysis at 1 h, 188 µM in series [25] is 100%.

On to `CCCNCC(F)(F)F`, for which the Activity in series [1] is 10%.
